# In ChEMBL document CHEMBL1154616, “Synthesis and antitumor activity studies of some new fused 1,2,4-triazole derivatives carrying 2,4-dichloro-5-fluorophenyl moiety” (Eur J Med Chem, 2009):
# Assays:
# UACC-62 = assay: Anticancer activity against human UACC62 cells after 48 hrs by sulforhodamine B assay; format: functional; conditions: UACC-62, 48 h
# Summary of the method: (§1)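 Cells from the 60-line full panel are preincubated on microtiter plates, then treated across a five-log dose range for 48 h. Growth is read with the protein-binding dye sulforhodamine B. GI50 is the concentration giving 50% growth inhibition relative to untreated control cells.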
# EKVX = assay: Anticancer activity against human EKVX cells after 48 hrs by sulforhodamine B assay; format: functional
# Summary of the method: (§2)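 Full 60-cell-line panel, compounds tested over a five-log dose range. Cells are preincubated on microtiter plates, the agent is added, and cultures run 48 h. The end point is sulphorhodamine B protein staining. GI50 is taken as the concentration giving 50% growth inhibition relative to untreated control cells.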
# 786-0 = assay: Anticancer activity against human 786-0 cells after 48 hrs by sulforhodamine B assay; format: functional; conditions: 786-0, 48 h; summary of the method: as §2
# U-251 = assay: Anticancer activity against human U251 cells after 48 hrs by sulforhodamine B assay; format: functional; conditions: U-251, 48 h; summary of the method: as §1
# A498 = assay: Anticancer activity against human A498 cells after 48 hrs by sulforhodamine B assay; format: functional; conditions: A498, 48 h; summary of the method: as §2
# CAKI-1 = assay: Anticancer activity against human Caki1 cells after 48 hrs by sulforhodamine B assay; format: functional; conditions: CAKI-1, 48 h; summary of the method: as §2
# T47D = assay: Anticancer activity against human T47D cells after 48 hrs by sulforhodamine B assay; format: functional; summary of the method: as §1
# HCT-116 = assay: Anticancer activity against human HCT116 cells after 48 hrs by sulforhodamine B assay; format: functional; conditions: HCT-116, 48 h; summary of the method: as §2
# TK-10 = assay: Anticancer activity against human TK10 cells after 48 hrs by sulforhodamine B assay; format: functional; conditions: TK-10, 48 h; summary of the method: as §1
# UO-31 = assay: Anticancer activity against human UO31 cells after 48 hrs by sulforhodamine B assay; format: functional; conditions: UO-31, 48 h; summary of the method: as §1
# HT-29 = assay: Anticancer activity against human HT-29 cells after 48 hrs by sulforhodamine B assay; format: functional; conditions: HT-29, 48 h; summary of the method: as §2
# HOP-92 = assay: Anticancer activity against human HOP92 cells after 48 hrs by sulforhodamine B assay; format: functional; conditions: HOP-92, 48 h; summary of the method: as §2
# SK-OV-3 = assay: Anticancer activity against human SKOV3 cells after 48 hrs by sulforhodamine B assay; format: functional; conditions: SK-OV-3, 48 h; summary of the method: as §2
# SK-MEL-28 = assay: Anticancer activity against human SK-MEL-28 cells after 48 hrs by sulforhodamine B assay; format: functional; conditions: SK-MEL-28, 48 h; summary of the method: as §2
# IGROV-1 = assay: Anticancer activity against human IGROV1 cells after 48 hrs by sulforhodamine B assay; format: functional; conditions: IGROV-1, 48 h; summary of the method: as §2
# SF-295 = assay: Anticancer activity against human SF295 cells after 48 hrs by sulforhodamine B assay; format: functional; conditions: SF-295, 48 h; summary of the method: as §2
# PC-3 = assay: Anticancer activity against human PC3 cells after 48 hrs by sulforhodamine B assay; format: functional; conditions: PC-3, 48 h; summary of the method: as §2
# OVCAR-8 = assay: Anticancer activity against human OVCAR8 cells after 48 hrs by sulforhodamine B assay; format: functional; conditions: OVCAR-8, 48 h; summary of the method: as §2
# NCI-H23 = assay: Anticancer activity against human NCI-H23 cells after 48 hrs by sulforhodamine B assay; format: functional; conditions: NCI-H23, 48 h; summary of the method: as §2
# NCI-H322M = assay: Anticancer activity against human NCI-H322M cells after 48 hrs by sulforhodamine B assay; format: functional; summary of the method: as §2
# HCT-15 = assay: Anticancer activity against human HCT15 cells after 48 hrs by sulforhodamine B assay; format: functional; conditions: HCT-15, 48 h; summary of the method: as §2
# MCF7 [1] = assay: Anticancer activity against human MCF7 cells after 48 hrs by sulforhodamine B assay; format: functional; conditions: MCF7, 48 h; summary of the method: as §2
# SF-268 [2] = assay: Anticancer activity against human SF268 cells assessed as cell growth at 100 uM after 48 hrs by sulforhodamine B assay relative to control; format: functional; conditions: SF-268, 48 h, read-out: Activity
# Summary of the method: (§3)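 Three-cell-line prescreen (NCI-H460 lung, MCF7 breast, SF 268 CNS), each preincubated on microtiter plates. The agent is added at a single concentration and cultures are incubated 48 h. Growth is read by sulphorhodamine B protein staining and reported as percent growth of treated versus untreated control cells; negative values indicate cell kill.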
# OVCAR-5 = assay: Anticancer activity against human OVCAR5 cells after 48 hrs by sulforhodamine B assay; format: functional; conditions: OVCAR-5, 48 h; summary of the method: as §2
# LOX IMVI = assay: Anticancer activity against human LOXIMVI cells after 48 hrs by sulforhodamine B assay; format: functional; summary of the method: as §2
# A549 = assay: Anticancer activity against human A549 cells after 48 hrs by sulforhodamine B assay; format: functional; conditions: A549, 48 h; summary of the method: as §2
# DU-145 = assay: Anticancer activity against human DU145 cells after 48 hrs by sulforhodamine B assay; format: functional; conditions: DU-145, 48 h; summary of the method: as §2
# RXF 393 = assay: Anticancer activity against human RXF393 cells after 48 hrs by sulforhodamine B assay; format: functional; conditions: RXF 393, 48 h; summary of the method: as §2
# SF-268 [3] = assay: Anticancer activity against human SF268 cells after 48 hrs by sulforhodamine B assay; format: functional; conditions: SF-268, 48 h; summary of the method: as §2
# NCI-H522 = assay: Anticancer activity against human NCI-H522 cells after 48 hrs by sulforhodamine B assay; format: functional; conditions: NCI-H522, 48 h; summary of the method: as §2
# MCF7 [4] = assay: Anticancer activity against human MCF7 cells assessed as cell growth at 100 uM after 48 hrs by sulforhodamine B assay relative to control; format: functional; conditions: MCF7, 48 h, read-out: Activity; summary of the method: as §3
# UACC-257 = assay: Anticancer activity against human UACC257 cells after 48 hrs by sulforhodamine B assay; format: functional; conditions: UACC-257, 48 h; summary of the method: as §1
# M14 = assay: Anticancer activity against human M14 cells after 48 hrs by sulforhodamine B assay; format: functional; conditions: M14, 48 h; summary of the method: as §2
# ACHN = assay: Anticancer activity against human ACHN cells after 48 hrs by sulforhodamine B assay; format: functional; summary of the method: as §2
# NCI/ADR-RES = assay: Anticancer activity against human NCI/ADR-RES cells after 48 hrs by sulforhodamine B assay; format: functional; summary of the method: as §2
# OVCAR-3 = assay: Anticancer activity against human OVCAR-3 cells after 48 hrs by sulforhodamine B assay; format: functional; conditions: OVCAR-3, 48 h; summary of the method: as §2
# MDA-MB-231 = assay: Anticancer activity against human MDA-MB-231 cells after 48 hrs by sulforhodamine B assay; format: functional; conditions: MDA-MB-231, 48 h; summary of the method: as §2
# SN12C = assay: Anticancer activity against human SN12C cells after 48 hrs by sulforhodamine B assay; format: functional; summary of the method: as §2
# OVCAR-4 = assay: Anticancer activity against human OVCAR4 cells after 48 hrs by sulforhodamine B assay; format: functional; conditions: OVCAR-4, 48 h; summary of the method: as §2
# NCI-H226 = assay: Anticancer activity against human NCI-H226 cells after 48 hrs by sulforhodamine B assay; format: functional; conditions: NCI-H226, 48 h; summary of the method: as §2
# [5] = Acute toxicity in orally dosed Swiss albino mouse after 24 hrs; format: organism-based; conditions: in vivo, po
# Summary of the method: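 Male Swiss albino mice (Mus musculus); median lethal dose (LD50) determined after oral dosing, read at 24 h.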
# KM12 = assay: Anticancer activity against human KM12 cells after 48 hrs by sulforhodamine B assay; format: functional; conditions: KM12, 48 h; summary of the method: as §2
# Malme-3M = assay: Anticancer activity against human MALME-3M cells after 48 hrs by sulforhodamine B assay; format: functional; summary of the method: as §2
# SNB-19 = assay: Anticancer activity against human SNB19 cells after 48 hrs by sulforhodamine B assay; format: functional; conditions: SNB-19, 48 h; summary of the method: as §2
# COLO 205 = assay: Anticancer activity against human COLO205 cells after 48 hrs by sulforhodamine B assay; format: functional; conditions: COLO 205, 48 h; summary of the method: as §2
# MDA-MB-435 = assay: Anticancer activity against human MDA-MB-435 cells after 48 hrs by sulforhodamine B assay; format: functional; conditions: MDA-MB-435, 48 h; summary of the method: as §2
# SW-620 = assay: Anticancer activity against human SW620 cells after 48 hrs by sulforhodamine B assay; format: functional; conditions: SW-620, 48 h; summary of the method: as §1
# MOLT-4 = assay: Anticancer activity against human MOLT4 cells after 48 hrs by sulforhodamine B assay; format: functional; conditions: MOLT-4, 48 h; summary of the method: as §2
# K562 = assay: Anticancer activity against human K562 cells after 48 hrs by sulforhodamine B assay; format: functional; conditions: K562, 48 h; summary of the method: as §2
# HOP-62 = assay: Anticancer activity against human HOP62 cells after 48 hrs by sulforhodamine B assay; format: functional; conditions: HOP-62, 48 h; summary of the method: as §2
# HCC 2998 = assay: Anticancer activity against human HCC2998 cells after 48 hrs by sulforhodamine B assay; format: functional; conditions: HCC 2998, 48 h; summary of the method: as §2
# NCI-H460 [6] = assay: Anticancer activity against human NCI-H460 cells assessed as cell growth at 100 uM after 48 hrs by sulforhodamine B assay relative to control; format: functional; conditions: NCI-H460, 48 h, read-out: Activity; summary of the method: as §3
# NCI-H460 [7] = assay: Anticancer activity against human NCI-H460 cells after 48 hrs by sulforhodamine B assay; format: functional; conditions: NCI-H460, 48 h; summary of the method: as §2
# BT-549 = assay: Anticancer activity against human BT549 cells after 48 hrs by sulforhodamine B assay; format: functional; conditions: BT-549, 48 h; summary of the method: as §2
# SNB-75 = assay: Anticancer activity against human SNB75 cells after 48 hrs by sulforhodamine B assay; format: functional; conditions: SNB-75, 48 h; summary of the method: as §1
smiles,measurement,setting,value
Fc1cc(-c2nnc3n2N=C(c2ccc(Cl)cc2)CS3)c(Cl)cc1Cl,GI50,UACC-62,3.63 µM
same,GI50,EKVX,27.4 µM
same,GI50,786-0,2.08 µM
same,GI50,U-251,10.6 µM
same,GI50,A498,21 µM
same,GI50,CAKI-1,4.21 µM
same,GI50,T47D,3.9 µM
same,GI50,HCT-116,2.36 µM
same,GI50,TK-10,3.11 µM
same,GI50,UO-31,1.89 µM
same,GI50,HT-29,4.6 µM
same,GI50,HOP-92,16.4 µM
same,GI50,SK-OV-3,25.4 µM
same,GI50,SK-MEL-28,6.41 µM
same,GI50,IGROV-1,3.39 µM
same,GI50,SF-295,15.7 µM
same,GI50,PC-3,18.7 µM
same,GI50,OVCAR-8,14.8 µM
same,GI50,NCI-H23,13.8 µM
same,GI50,NCI-H322M,16.2 µM
same,GI50,HCT-15,1.86 µM
same,GI50,MCF7 [1],6.24 µM
same,growth at 100 µM,SF-268 [2],3%
same,GI50,OVCAR-5,10.6 µM
same,GI50,LOX IMVI,1.69 µM
same,GI50,A549,18.3 µM
same,GI50,DU-145,3.41 µM
same,GI50,RXF 393,11.4 µM
same,GI50,SF-268 [3],13.2 µM
same,GI50,NCI-H522,1.8 µM
same,growth at 100 µM,MCF7 [4],3%
same,GI50,UACC-257,15.7 µM
same,GI50,M14,4.87 µM
same,GI50,ACHN,4.82 µM
same,GI50,NCI/ADR-RES,3.12 µM
same,GI50,OVCAR-3,15.1 µM
same,GI50,MDA-MB-231,10.8 µM
same,GI50,SN12C,3.6 µM
same,GI50,OVCAR-4,5.35 µM
same,GI50,NCI-H226,18.1 µM
same,LD50 at 24 h,[5],227 mg/kg
same,GI50,KM12,8.08 µM
same,GI50,Malme-3M,2.37 µM
same,GI50,SNB-19,19.5 µM
same,GI50,COLO 205,7.09 µM
same,GI50,MDA-MB-435,4.55 µM
same,GI50,SW-620,1.91 µM
same,GI50,MOLT-4,1.06 µM
same,GI50,K562,1.69 µM
same,GI50,HOP-62,20.1 µM
same,GI50,HCC 2998,13.6 µM
same,growth at 100 µM,NCI-H460 [6],3%
same,GI50,NCI-H460 [7],19.1 µM
same,GI50,BT-549,3.27 µM
same,GI50,SNB-75,3.37 µM
